Laboratory results published in ChEMBL document CHEMBL1681762, “Application of plant allylpolyalkoxybenzenes in synthesis of antimitotic phenstatin analogues” (2011).

Legend:
Assay type in all cases: functional
[1] = system: Paracentrotus lividus; assay: tubulin-destabilizing activity in sea urchin embryo assessed as embryo spinning treated immediately 8 to 10 hrs after fertilization
How it was run: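 Free-swimming sea urchin blastulae were treated and monitored for behavioural change. Reported value is the effective threshold concentration (EC), from duplicate measurements.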

[2] = system: Paracentrotus lividus; assay: Antiproliferative activity against sea urchin embryo assessed as cleavage alteration after 10 to 15 mins fertilization 45 to 60 mins before first mitotic cycle completion
How it was run: (§1)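 Phenotypic in vivo assay on fertilized sea urchin eggs, scored for cleavage alteration or arrest. Reported value is the effective threshold concentration (EC), from duplicate measurements.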

[3] = system: Paracentrotus lividus; assay: Antiproliferative activity against sea urchin embryo assessed as cleavage arrest after 10 to 15 mins fertilization 45 to 60 mins before first mitotic cycle completion; how it was run: as §1

SMILES	EC [1] [µM]	EC [2] [µM]	EC [3] [µM]
COc1ccc(C(=O)c2ccc3c(c2)OCCO3)cc1O	>5	0.1	0.2
COc1ccc(C(=O)c2cc(OC)c(OC)c(OC)c2)cc1O [PHENSTATIN]	0.5	0.01	0.05
COc1ccc(C(=O)c2cc(OC)c(OC)c(OC)c2OC)cc1O	>5	2	>4
COc1ccc(/C=C\c2cc(OC)c(OC)c(OC)c2)cc1O [COMBRETASTATIN A4]	0.05	0.002	0.01
COc1ccc(C(=O)c2cc(OC)c3c(c2)OCO3)cc1O	0.1	0.001	0.01
COc1ccc(C(=O)c2cc(OC)c3c(c2OC)OCO3)cc1O	>5	2	>4
COc1ccc(C(=O)c2cc3c(c(OC)c2OC)OCO3)cc1O	>5	1	4
COc1ccc(C(=O)c2ccc3c(c2)OCCO3)cc1	>5	0.5	1
COc1ccc(/C=C\c2cc(OC)c3c(c2)OCO3)cc1O [Combretastatin A-2]	0.05	0.002	0.01
